Laboratory results taken from ChEMBL document CHEMBL4382237, “Design, Synthesis, and Biological Evaluation of 2-Nitroimidazopyrazin-one/-es with Antitubercular and Antiparasitic Activity” (J Med Chem, 2018).
Values after ≈ are worked out from the molar mass of the structure shown.

How the values were obtained:
[1] = tested on: Mycobacterium tuberculosis; assay: Antibacterial activity against non-replicating Mycobacterium tuberculosis H37Rv assessed as inhibition of bacterial growth at 0.06 to 16 ug/ml after 5 days under hypoxic condition by resazurin dye-based fluorescence assay relative to control; assay type: functional; details: at 0.06 to 16 µg/mL
[2] = tested on: Candida albicans; assay: Antifungal activity against Candida albicans ATCC 90028 by broth microdilution assay; assay type: functional
How it was run: (§1)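 Broth microdilution run essentially per an earlier report. MIC taken as the lowest concentration with no visible growth. Replicates typically agreed within one 2-fold dilution. The median MIC is reported, with a range where the median fell between two tested concentrations.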

[3] = physchem; details: PBS, pH 7.4
[4] = tested on: HepG2; assay: Cytotoxicity against human HepG2 cells after 24 hrs by resazurin dye-based fluorescence assay; assay type: cell-based; details: hepg2, 24 h
How it was run: (§2)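 HEK293 (3000/well) and HepG2 (5000/well) were grown 24 h in DMEM with 10% FBS at 37 °C, 5% CO2. Cells were then exposed 24 h to a dilution series up to 100 µM (0.5% DMSO). 5 µM resazurin was added for 2 h, read at ex 560/em 590. 1% Triton X-100 served as lysis control. CC50 was derived from the curves.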

[5] = tested on: Acinetobacter baumannii; assay: Antibacterial activity against Acinetobacter baumannii ATCC 19606 by broth microdilution assay; assay type: functional; details: ATCC 19606 = CIP 70.34 = JCM 6841; how it was run: as §1
[6] = tested on: Escherichia coli; assay: Antibacterial activity against Escherichia coli ATCC 25922 by broth microdilution assay; assay type: functional; how it was run: as §1
[7] = tested on: Giardia intestinalis; assay: Antiparasitic activity against Giardia lamblia WB trophozoites after 24 to 48 hrs by CellTiter-Glo luminescent cell viability assay; details: Giardia duodenalis
[8] = tested on: Mycobacterium tuberculosis; assay: Antibacterial activity against Mycobacterium tuberculosis H37Rv after 5 days under normoxic condition by resazurin dye-based fluorescence assay; assay type: functional, organism-based
How it was run: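 H37Rv grown in 7H9/ADC/glycerol/Tyloxapol to mid-exponential phase, diluted to OD600 0.001 (~2 x 10^4 CFU/mL) in 7H9S with serially diluted compound. Incubated 5 days at 37 °C, then resazurin and Tween-80 added. Fluorescence (ex 530/em 590 nm) read after 24 h, normalised to no-drug and no-bacteria wells.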

[9] = tested on: Cryptococcus neoformans; assay: Antifungal activity against Cryptococcus neoformans H99 ATCC […] broth microdilution assay; assay type: functional; details: var. grubii H99 ATCC 208821; how it was run: as §1
[10] = tested on: Staphylococcus aureus; assay: Antibacterial activity against methicillin-resistant Staphylococcus aureus ATCC […] by broth microdilution assay; assay type: functional
[11] = tested on: HEK293; assay: Cytotoxicity against HEK293 cells after 24 hrs by resazurin dye-based fluorescence assay; assay type: cell-based; details: human, hek293, 24 h; how it was run: as §2
[12] = tested on: Klebsiella pneumoniae; assay: Antibacterial activity against Klebsiella pneumoniae 700603 by broth microdilution assay; assay type: functional; how it was run: as §1
[13] = tested on: Pseudomonas aeruginosa; assay: Antibacterial activity against Pseudomonas aeruginosa ATCC 27853 by broth microdilution assay; assay type: functional; how it was run: as §1
[14] = tested on: Trypanosoma brucei brucei; assay: Antiparasitic activity against bloodstream form of Trypanosoma brucei brucei strain 427 after 48 hrs by resazurin dye-based assay; assay type: functional, organism-based; details: strain 427, 48 h
[15] = physchem; details: water
[16] = tested on: Trypanosoma brucei brucei; assay: Antiparasitic activity against bloodstream form of Trypanosoma brucei brucei strain 427 assessed as inhibition of parasitic growth at 40 uM after 48 hrs by resazurin dye-based assay relative to control; assay type: functional; details: strain 427, 48 h, read-out: GI
[17] = tested on: Entamoeba histolytica; assay: Antiparasitic activity against Entamoeba histolytica HM-1:IMSS trophozoites after 24 to 48 hrs by CellTiter-Glo luminescent cell viability assay; assay type: functional, organism-based
How it was run: (§3)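 Axenic trophozoites were kept in TYI-S-33 with penicillin (100 U/mL) and streptomycin (100 µg/mL) and harvested in log phase. 5000 parasites per well were exposed to a final 8-point two-fold series of 0.39–50 µM, from 10 mM DMSO stocks. Plates were incubated 24–48 h at 37 °C under anaerobic conditions. ATP luminescence viability was read in triplicate. Percent inhibition is given at the highest concentration tested.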

[18] = tested on: Mycobacterium tuberculosis; assay: Antibacterial activity against non-replicating Mycobacterium tuberculosis H37Rv after 5 days under hypoxic condition by resazurin dye-based fluorescence assay; assay type: functional; details: 120 h
How it was run: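 Same H37Rv inoculum (OD600 0.001, ~2 x 10^4 CFU/mL) in 7H9S with serially diluted compound. Plates held 5 days at 0.1% oxygen, then resazurin plus Tween-80 added.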

[19] = tested on: Giardia intestinalis; assay: Antiparasitic activity against Giardia lamblia WB trophozoites assessed as inhibition of parasitic growth at 50 uM after 24 to 48 hrs by CellTiter-Glo luminescent cell viability assay relative to control; assay type: functional; details: Giardia duodenalis, read-out: GI; how it was run: as §3
[20] = tested on: Mycobacterium tuberculosis; assay: Antibacterial activity against non-replicating Mycobacterium tuberculosis H37Rv assessed as inhibition of bacterial growth at 0.125 to 8 ug/ml after 5 days under hypoxic condition by resazurin dye-based fluorescence assay relative to control; assay type: functional
[21] = tested on: Entamoeba histolytica; assay: Antiparasitic activity against Entamoeba histolytica HM-1:IMSS trophozoites assessed as inhibition of parasitic growth at 50 uM after 24 to 48 hrs by CellTiter-Glo luminescent cell viability assay relative to control; assay type: functional; details: read-out: GI; how it was run: as §3
[22] = buffer, pH 7.4, 24 h, 200 µM
[23] = buffer, 24 h, 200 µM

Which “growth inhibition (GI)” value [1] does the source give for `O=c1c2nc([N+](=O)[O-])cn2ccn1Cc1cccc(C(F)(F)F)c1` here?
Its value is 70 - 90%.

And the MIC [2]?
Its MIC is > 32 µg/mL.

What about the solubility kinetic at 24 h, 200 µM [3] of the same compound?
The solubility kinetic at 24 h, 200 µM was < 5 µM.

And the CC50 [4]?
Its CC50 is > 100 µM.

What about the MIC [5] of the same compound?
Its MIC is > 32 µg/mL.

What about the MIC [6] of the same compound?
The MIC was > 32 µg/mL.

What about the IC50 [7] of the same compound?
The IC50 was 7.1 µM.

What about the IC50 ([7]; read-out: pIC50 (converted)) of the same compound?
The IC50 was 7.94 µM.

What about the MIC [8] of the same compound?
The MIC was 0.06 µg/mL (≈ 0.177 µM).

What about the MIC [9] of the same compound?
The MIC was > 32 µg/mL.

And the MIC [10]?
The MIC was > 32 µg/mL.

And the CC50 [11]?
The CC50 was > 100 µM.

What about the MIC [12] of the same compound?
Its MIC is > 32 µg/mL.

What about the MIC [13] of the same compound?
The MIC was > 32 µg/mL.

And the IC50 ([14]; read-out: IC50)?
Its IC50 is 5.3 µM.

What about the IC50 ([14]; read-out: pIC50 (converted)) of the same compound?
Its IC50 is 5.01 µM.

And the solubility kinetic at 24 h, 200 µM [15]?
Its solubility kinetic at 24 h, 200 µM is < 5 µM.

For `Cc1cn2cc([N+](=O)[O-])nc2c(OCCO)n1`, which inhibition of growth at 40 µM [16] is on record?
The inhibition of growth at 40 µM was 56%.

What about the IC50 ([17]; read-out: IC50) of the same compound?
Its IC50 is > 50 µM.

And the IC50 ([17]; read-out: pIC50 (converted))?
Its IC50 is > 50.1 µM.

And the MIC [18]?
Its MIC is > 32 µg/mL.

And the inhibition of growth at 50 µM [19]?
Its inhibition of growth at 50 µM is 80%.

For `Cc1cccc(Cn2ccn3cc([N+](=O)[O-])nc3c2=O)c1`, which MIC [2] is on record?
Its MIC is > 32 µg/mL.

What about the CC50 [4] of the same compound?
The CC50 was > 100 µM.

And the MIC [5]?
Its MIC is > 32 µg/mL.

And the MIC [6]?
Its MIC is > 32 µg/mL.

What about the IC50 [7] of the same compound?
Its IC50 is 9 µM.

What about the IC50 ([7]; read-out: pIC50 (converted)) of the same compound?
The IC50 was 10 µM.

What about the MIC [8] of the same compound?
The MIC was 0.06 µg/mL (≈ 0.211 µM).

And the MIC [9]?
The MIC was > 32 µg/mL.

What about the MIC [10] of the same compound?
The MIC was > 32 µg/mL.

What about the CC50 [11] of the same compound?
The CC50 was > 100 µM.

What about the MIC [12] of the same compound?
Its MIC is > 32 µg/mL.

And the MIC [13]?
The MIC was > 32 µg/mL.

And the IC50 ([14]; read-out: IC50)?
Its IC50 is 5.4 µM.

And the IC50 ([14]; read-out: pIC50 (converted))?
The IC50 was 5.01 µM.

And the “growth inhibition (GI)” value [20]?
The value was 70 - 90%.

For `CC(=O)OCCOc1nc(C)cn2cc([N+](=O)[O-])nc12`, which inhibition of growth at 50 µM [21] is on record?
The inhibition of growth at 50 µM was 42%.

And the IC50 [7]?
Its IC50 is 21 µM.

And the IC50 ([7]; read-out: pIC50 (converted))?
The IC50 was 20 µM.

And the MIC [18]?
Its MIC is > 32 µg/mL.

What about the IC50 ([14]; read-out: IC50) of the same compound?
Its IC50 is > 40 µM.

What about the IC50 ([14]; read-out: pIC50 (converted)) of the same compound?
The IC50 was > 39.8 µM.

What does the source list for `CC(=O)OCCn1c(C)cn2cc([N+](=O)[O-])nc2c1=O`?
solubility kinetic at 24 h, 200 µM [3]: 100 to 200 µM (≈ 28 to 56 µg/mL); inhibition of growth at 50 µM [21]: 41%; IC50 [7]: 50 µM; IC50 ([7]; read-out: pIC50 (converted)): 50.1 µM; MIC [8]: >32 µg/mL; MIC [18]: > 32 µg/mL; log(Kinetic_solubility) [22]: > -4; log(Kinetic_solubility) [23]: > -4; IC50 ([14]; read-out: IC50): 0.65 µM; IC50 ([14]; read-out: pIC50 (converted)): 0.631 µM; solubility kinetic at 24 h, 200 µM [15]: 100 to 200 µM (≈ 28 to 56 µg/mL)
